Paper PMC7080202 (Medicinal Chemistry Research, 2013)
Entries after “also recorded” stand apart in the source; their conditions may differ. Read-outs that look alike come from different tables or passages of the source.

Assays:
[1] = tested on: Cytomegalovirus Davis strain; assay: microbe, parasite or virus in culture; format: cell-based; settings: Human betaherpesvirus 5, HEL, read-out: EC50 Cytomegalovirus Davis strain
[2] = tested on: Herpes simplex virus-1 (KOS); assay: microbe, parasite or virus in culture; format: cell-based, herpes simplex virus type 1; settings: Human alphaherpesvirus 1, HEL, read-out: EC50 Herpes simplex virus-1 (KOS)
[3] = tested on: Herpes simplex virus-2 (G); assay: microbe, parasite or virus in culture; format: cell-based, herpes simplex virus type 2; settings: Human alphaherpesvirus 2, HEL, read-out: EC50 Herpes simplex virus-2 (G)
[4] = tested on: Vaccinia virus; assay: microbe, parasite or virus in culture; format: cell-based; settings: Orthopoxvirus vaccinia, HEL, read-out: EC50 Vaccinia virus
[5] = tested on: Vesicular stomatitis virus; assay: microbe, parasite or virus in culture; format: cell-based; settings: Vesicular stomatitis virus, HEL, read-out: EC50 Vesicular stomatitis virus
[6] = tested on: Herpes simplex virus-1TK-KOS ACV^r; assay: microbe, parasite or virus in culture; format: cell-based, herpes simplex virus type 1; settings: Human alphaherpesvirus 1, HEL, read-out: EC50 Herpes simplex virus-1TK-KOS ACV^r
[7] = tested on: Feline herpes virus; assay: Antiviral CPE assay, feline herpes virus in CRFK cells; format: cell-based; settings: CRFK, read-out: EC50 Feline herpes virus
[8] = tested on: Coxsackie virus B4; assay: microbe, parasite or virus in culture; format: cell-based; settings: Enterovirus B, B4, HeLa, read-out: Antiviral activity EC50 Coxsackie virus B4
[9] = tested on: Influenza A H1N1 subtype; assay: Anti-influenza virus activity, influenza A H1N1 in MDCK cells; format: cell-based, influenza A virus A/Puerto Rico/8/34 (H1N1); settings: H1N1, H3N2 and influenza B; below the non-toxic concentration of 100 µM
[10] = tested on: Influenza B; assay: Anti-influenza virus activity, influenza B in MDCK cells; format: cell-based, influenza B virus B/Hong Kong/5/72; settings: Influenza B virus, MDCK
[11] = tested on: Human embryonic lung cell cultures; assay: Cytotoxicity; format: cell-based
Procedure, shortened: (§1)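 Cell cultures incubated with varying concentrations of test compound, then examined by microscopy. MCC is the lowest concentration that causes a microscopically detectable alteration of normal cell morphology. HEL, Vero and HeLa lines were monitored regularly for mycoplasma and found free of it.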

[12] = tested on: Crandell-Rees feline kidney cells; assay: Cytotoxicity; format: cell-based
[13] = tested on: HeLa cell cultures; assay: Cytotoxicity; format: cell-based
Procedure, shortened: as §1

[14] = tested on: Vero cell cultures; assay: Cytotoxicity; format: cell-based
Procedure, shortened: as §1

[15] = tested on: MDCK cells; settings: microscopically detectable alteration of normal cell morphology
[16] = in vitro; settings: dog
[17] = tested on: Sindbis virus; assay: microbe, parasite or virus in culture; format: cell-based; settings: Sindbis virus, Vero, read-out: Antiviral activity EC50 Sindbis virus
[18] = tested on: Coxsackie virus B4; assay: microbe, parasite or virus in culture; format: cell-based; settings: Enterovirus B, B4, Vero, read-out: Antiviral activity EC50 Coxsackie virus B4
[19] = tested on: Para-influenza-3 virus; assay: organism not typed; format: cell-based, parainfluenza-3 virus; settings: Vero, read-out: Antiviral activity EC50 Para-influenza-3 virus
[20] = tested on: Reovirus-1; assay: organism not typed; format: cell-based; settings: Vero, read-out: Antiviral activity EC50 Reovirus-1
[21] = tested on: Punta Toro virus; assay: microbe, parasite or virus in culture; format: cell-based; settings: Punta Toro virus, Vero, read-out: Antiviral activity EC50 Punta Toro virus
[22] = tested on: mouse-skin papillomas induced by DMBA and TPA; assay: Two-stage mouse-skin carcinogenesis test; format: in vivo
Procedure, shortened: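 Specific pathogen-free female ICR mice, 6 weeks old, about 30 g, 15 per group, kept at 24 ± 2 °C. Shaved backs were initiated with DMBA (100 μg, 390 nmol) in 0.1 ml acetone. One week later, TPA (1 μg, 1.7 nmol) in acetone was applied twice weekly. Test compound (85 nmol) in 0.1 ml acetone was applied topically 1 h before each TPA. Papillomas were scored weekly for 20 weeks as % mice bearing papillomas and mean papillomas per mouse.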

[23] = read-out: Antiviral EC50 Influenza B MTS
[24] = read-out: Antiviral EC50 Influenza B Visual CPE score

Compound | EC50 [1] [µM] | EC50 [2] [nM] | EC50 [3] [µM] | EC50 [4] [µM] | EC50 [5] [µM] | EC50 [6] [µM] | EC50 [7] [µM] | EC50 [8] [µM] | EC50 [10, 23] [µM] | EC50 [10, 24] [µM] | Minimum cytotoxic concentration [11] [µM] | Minimum cytotoxic concentration [12] [µM] | Minimum cytotoxic concentration [13] [µM] | Minimum cytotoxic concentration [14] [µM] | Cytotoxicity Minimum cytotoxic concentration [15] | CC50 [16] [µM] | EC50 [17] [µM] | EC50 [18] [µM] | other results
O=C1Nc2ccccc2/C1=N/NC(=S)N/N=C1\C(=O)Nc2ccccc21 [6e, 1,3-Bis({[(3Z)-2-oxo-2,3-dihydro-1H-indol-3-ylidene]amino})thiourea] | > 20 | > 100000 | > 100 | > 100 | > 100 | > 100 | > 100 | > 100 | 48 ± 31 | 39 ± 5.5 | 100 | >100 | >100 | 100 | >100 | > 100 |  |  | anti-influenza activity (in words) [9]: some activity
NC12CC3CC(CC(C3)C1)C2 [Amantadine, reference compound] |  |  |  |  |  |  |  |  | > 200 | > 200 |  |  |  |  | >200 | > 200 |  |  | 
Nc1ccn(C[C@@H](CO)OCP(=O)(O)O)c(=O)n1 [Cidofovir, reference compound] | 0.78 ± 0.49 | 2000 | 1 | 22 | > 250 | 0.9 |  |  |  |  | >300 |  |  |  |  |  |  |  | 
NC(=O)c1ncn([C@@H]2O[C@H](CO)[C@@H](O)[C@H]2O)n1 [Ribavirin, reference compound] |  |  |  |  |  |  |  | 112 | 2.45 ± 0.25 | 2.4 ± 1.6 |  |  | >250 | >250 | >100 |  | > 250 | 250 | 
O=C1/C(=N\NC(=S)NN=Cc2ccccc2)c2ccccc2N1Cc1ccccc1 [4g, 3-{[(3Z)-1-benzyl-2-oxo-2,3-dihydro-1H-indol-3-ylidene]amino}-1-[(phenylmethylidene)amino]thiourea] | > 100 | > 100000 | > 100 | > 100 | > 100 | > 100 | > 100 | > 20 | > 100 | > 100 | ≥100 | ≥100 | 100 | >100 | >100 | > 100 | > 100 | > 100 | EC50 [19]: > 100 µM; EC50 [20]: > 100 µM; EC50 [21]: > 100 µM
Nc1ncnc2c1ncn2C[C@H](O)CO [(S)-DHPA, reference compound] |  |  |  |  |  |  |  | > 250 |  |  |  |  | >250 | >250 |  |  | > 250 | > 250 | EC50 [19]: > 250 µM; EC50 [20]: > 250 µM; EC50 [21]: > 250 µM
O=c1[nH]c(=O)n([C@H]2C[C@H](O)[C@@H](CO)O2)cc1/C=C/Br [Brivudin, reference compound] |  | 40 | 112 | 4 | > 250 | 50 |  |  |  |  | >300 |  |  |  |  |  |  |  | 
Nc1nc2c(ncn2COCCO)c(=O)[nH]1 [Acyclovir, reference compound] |  | 400 | 0.2 | > 250 | > 250 | 22 |  |  |  |  |  |  |  |  |  |  |  |  | 
O=C(N/N=C1\C(=O)Nc2ccccc21)N/N=C1\C(=O)Nc2ccccc21 [6a, 1,3-Bis({[(3Z)-2-oxo-2,3-dihydro-1H-indol-3-ylidene]amino})urea] | > 100 | > 100000 | > 100 | > 100 | > 100 | > 100 | > 100 | > 100 | > 100 | > 100 | ≥100 | >100 | >100 | 100 | >100 | > 100 |  |  | 
Cc1ccc2c(c1)/C(=N/NC(=O)N/N=C1\C(=O)Nc3ccc(C)cc31)C(=O)N2 [6c, 1,3-Bis({[(3Z)-5-methyl-2-oxo-2,3-dihydro-1H-indol-3-ylidene]amino})urea] | > 100 | > 100000 | > 100 | > 100 | > 100 | > 100 | 55.1 | > 100 | > 20 | > 20 | >100 | >100 | >100 | 100 | ≥20 | 46 | > 20 | > 20 | EC50 [19]: > 20 µM; EC50 [20]: > 20 µM; EC50 [21]: > 20 µM; chemoprevention / anti-tumor promoting activity (in words) ([22]; 85 nmol topical): highest chemoprevention activity; also recorded: stronger chemoprevention activity; percentage of papilloma-bearing mice ([22]; 85 nmol topical before each TPA, during weeks 10–15): 40–70%; percentage of papilloma-bearing mice ([22]; 85 nmol topical, week 18): 90%; papillomas/mouse ([22]; 85 nmol topical, week 20): 5.1 papillomas/mouse; percentage of papilloma-bearing mice ([22]; 85 nmol topical, week 20): 100%
Nc1nc(O)c2ncn(COC(CO)CO)c2n1 [Ganciclovir, reference compound] | 5.5 ± 2.36 | 20 | 0.01 | > 100 | > 100 | 4 | 1.4 |  |  |  | >350 | >100 |  |  |  |  |  |  | 
CCC(CC)O[C@@H]1C=C(C(=O)O)C[C@H](N)[C@H]1NC(C)=O [Oseltamivir carboxylate, reference compound] |  |  |  |  |  |  |  |  | 2.5 ± 0.7 | 6.7 ± 5.3 |  |  |  |  | >100 | > 100 |  |  | 
O=C(N/N=C1\C(=O)Nc2ccc(Cl)cc21)N/N=C1\C(=O)Nc2ccc(Cl)cc21 [6b, 1,3-Bis({[(3Z)-5-chloro-2-oxo-2,3-dihydro-1H-indol-3-ylidene]amino})urea] | > 20 | > 100000 | > 100 | > 100 | > 100 | > 100 | 19.7 | > 100 | > 100 | > 100 | 100 | >100 | >100 | 100 | >100 | > 100 | > 20 | > 20 | EC50 [19]: > 20 µM; EC50 [20]: > 20 µM; EC50 [21]: > 20 µM; chemoprevention / anti-tumor promoting activity (in words) ([22]; 85 nmol topical): moderate protection; papillomas/mouse ([22]; 85 nmol topical, 10 weeks of promotion): 1.2 papillomas/mouse; papillomas/mouse ([22]; 85 nmol topical, 15 weeks of promotion): 3.9 papillomas/mouse; percentage of papillomas (mice with papillomas) ([22]; 85 nmol topical, after week 17): 100%; papillomas/mouse ([22]; 85 nmol topical, week 20): 6.1 papillomas/mouse
CC(N)C12CC3CC(CC(C3)C1)C2 (centres unmarked) [Rimantadine, reference compound] |  |  |  |  |  |  |  |  | > 200 | > 200 |  |  |  |  | >200 | > 200 |  |  | 
